For five compounds, inhibition, IC25 and IC50 results are on record in ChEMBL document CHEMBL2010658, “Caspase-1 and -3 inhibiting drimane sesquiterpenoids from the extremophilic fungus Penicillium solitum” (J Nat Prod, 2012).

In assay [1] the target is T1, Caspase-3 (Homo sapiens) (UniProt P42574).
T1 sequence (whole entry): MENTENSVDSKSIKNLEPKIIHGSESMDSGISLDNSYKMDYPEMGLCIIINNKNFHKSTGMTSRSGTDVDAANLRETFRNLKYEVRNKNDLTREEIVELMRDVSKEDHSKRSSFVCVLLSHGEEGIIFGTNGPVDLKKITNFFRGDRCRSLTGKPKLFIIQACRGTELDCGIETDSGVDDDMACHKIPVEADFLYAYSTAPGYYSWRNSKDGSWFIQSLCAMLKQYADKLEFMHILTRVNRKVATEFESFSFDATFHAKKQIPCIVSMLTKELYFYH
The experiment in a line: (§1) Inhibition of caspase 3 by signal transduction fluorometric assay. In outline:
(§2)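 Fluorometric enzyme inhibition assays. Reference inhibitors were Ac-YVAD-CHO for caspase-1, Ac-DEVD-CHO for caspase-3, and NNGH for MMP-3.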

The target of assay [2] is T2, Caspase-1 (Homo sapiens) (UniProt P29466).
T2 sequence (whole entry): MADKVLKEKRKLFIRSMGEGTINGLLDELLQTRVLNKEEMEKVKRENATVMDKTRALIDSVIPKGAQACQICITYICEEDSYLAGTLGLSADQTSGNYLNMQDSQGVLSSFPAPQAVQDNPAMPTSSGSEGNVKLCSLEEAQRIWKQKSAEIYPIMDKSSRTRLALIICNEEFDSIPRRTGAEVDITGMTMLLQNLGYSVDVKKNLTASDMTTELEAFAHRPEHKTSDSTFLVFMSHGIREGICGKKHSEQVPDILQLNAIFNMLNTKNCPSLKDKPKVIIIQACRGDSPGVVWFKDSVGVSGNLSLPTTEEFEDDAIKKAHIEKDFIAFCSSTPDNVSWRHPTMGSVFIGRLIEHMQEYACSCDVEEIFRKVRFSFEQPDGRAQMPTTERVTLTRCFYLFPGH
In words: (§3) Inhibition of caspase 1 by signal transduction fluorometric assay. The essentials:
as §2

Assay [3] concerns the target Stromelysin-1 (Homo sapiens) (UniProt P08254). In words: Inhibition of MMP3 by signal transduction fluorometric assay. In outline:
as §2

Assay [4] deals with T3, Caspase-3 (Homo sapiens, UniProt P42574).
T3 sequence (P42574 whole entry): T1 sequence (whole entry)
The assay is described as §1. The essentials: as §2

The target of assay [5] is T4, Caspase-1 (Homo sapiens, UniProt P29466).
T4 sequence (P29466 whole entry): T2 sequence (whole entry)
Described as §3. In outline: as §2

Assay [6] has as its system THP-1. The experiment in a line: Antiinflammatory activity in human THP1 cells assessed as inhibition of titanium dioxide nanowires/LPS-induced IL-1beta production at 1 to 100 uM after 24 hrs by ELISA. The class given is functional, cell-based. The essentials:
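PMA-differentiated THP-1 cells (1 μg/mL PMA, 24 h beforehand), grown in RPMI with 10% FBS, 0.05 mM 2-mercaptoethanol and pyruvate. Cells were scraped, pelleted, and resuspended at 1.0 × 10⁶ cells/mL. They were exposed to compound at 1, 10 and 100 μM plus LPS (20 ng/mL) and TiO₂ nanowires (100 μg/mL) for 24 h at 37 °C. IL-1β was measured by ELISA and viability by MTS (490 nm).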

Calls of active or inactive are those of the source. No cut-off for these calls is given here.

Sequence of Stromelysin-1 (Homo sapiens) (P08254 100-477 limits assumed): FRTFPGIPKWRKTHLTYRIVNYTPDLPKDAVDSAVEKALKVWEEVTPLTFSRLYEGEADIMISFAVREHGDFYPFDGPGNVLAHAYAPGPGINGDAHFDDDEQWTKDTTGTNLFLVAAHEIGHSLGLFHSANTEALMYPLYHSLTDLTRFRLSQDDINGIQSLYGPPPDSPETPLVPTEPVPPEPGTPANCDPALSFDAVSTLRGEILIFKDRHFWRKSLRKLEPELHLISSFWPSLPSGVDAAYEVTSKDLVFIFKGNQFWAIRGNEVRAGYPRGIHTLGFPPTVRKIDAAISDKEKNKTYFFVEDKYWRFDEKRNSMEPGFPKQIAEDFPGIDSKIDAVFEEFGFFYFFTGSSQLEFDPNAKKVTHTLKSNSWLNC

`CCCCCCCCCC[C@H](C(=O)OC)[C@]1(C(=O)OC)CCC(=O)O1`: the inhibition result in assay [1], in assay [2] and in assay [3] was “inactive” in each case.

As a reminder, the IC25 is the concentration needed for an effect of 25%. Lower therefore signals an effect from little substance. Usually IC50 stands for the concentration that gives 50% inhibition. A higher IC50 goes with weaker potency in that assay. As for `CC(=O)N[C@H](C(=O)O[C@H]1CCC(C)(C)[C@@H]2CC=C3C(=O)OC[C@]3(O)[C@@]12C)C(C)C` (relative stereo), in assay [1], the concentration for an effect of 25% (IC25) is 10 µM. Besides, the figures for the IC50 in assay [4] and in assay [5] were 50 µM and 90 µM, respectively. The inhibition result in assay [6] is “Active”.

Compound `CC(=O)N[C@H](C(=O)O[C@H]1CCC(C)(C)[C@@H]2CC=C3C(=O)OC[C@@H]3[C@@]12C)C(C)C` (relative stereo) had an IC25 in assay [1] of 15 µM. Also, the results for the IC50 in assay [4] and in assay [5] were 200 µM and 100 µM, respectively. For the same compound, the inhibition entry in assay [6] was “Active”.

With `C=CCCCCCCCC[C@H](C(=O)OC)[C@@](O)(CCC(=O)OC)C(=O)OC`, the inhibition entry in assay [1], in assay [2] and in assay [3] was “inactive” throughout.

`CCCCCCCCCC[C@H](C(=O)OC)[C@@](O)(CCC(=O)OC)C(=O)OC`: the inhibition entry in assay [1], in assay [2] and in assay [3] was “inactive” throughout.
